# SUMO1-SIM PPI: alters human SUMO1 binding to SIM partners; P63165; SUMO1 binding to a labelled peptide, TR-FRET, 1 h; inhibition, % at 20 µM; 360,000 tested, 0.33% active; AID 602429; in the data active = inhibition above about 37%
# Target sequence (P63165 whole entry, looked up): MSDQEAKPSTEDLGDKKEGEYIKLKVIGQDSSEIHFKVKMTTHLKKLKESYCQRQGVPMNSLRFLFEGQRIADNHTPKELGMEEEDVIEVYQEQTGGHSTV
# NadD block: blocks S. aureus nicotinate mononucleotide adenylyltransferase; purified NadD enzyme, colorimetric absorbance read-out; inhibition, % at 20 µM; 360,000 tested, 0.78% active; AID 602399; in the data active = inhibition above about 26%
# STEP block: blocks human striatal-enriched tyrosine phosphatase; P54829; recombinant STEP, OMFP fluorogenic substrate, fluorescence; inhibition, % at 20 µM; 360,000 tested, 0.25% active;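 active = inhibition at 20 µM, scaled per plate between control wells, above about 37%, limit read from the data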;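 note: 0% = DMSO with enzyme and substrate and 100% = substrate only without enzyme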
#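 Also added – OMFP at 25 µM · Test system – STEP tyrosine phosphatase · Technique – FITC-channel fluorescence of OMFP product · Schedule – 20 min at room temperature, dark · Evaluation – control-normalized % inhibition with plate pattern correction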
# Scp1 inh: blocks human Scp-1 phosphatase activity; Q9GZU7; Recombinant Scp1, phosphopeptide, malachite green phosphate absorbance; inhibition, % at 20 µM; 340,000 tested, 0.88% active; AID 493091;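 active = inhibition above about 50% at 20 µM, limit read from the data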;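 note: plate controls were DMSO wells with enzyme for no effect and wells lacking enzyme for full effect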
# Target sequence (Q9GZU7 76-261 limits assumed): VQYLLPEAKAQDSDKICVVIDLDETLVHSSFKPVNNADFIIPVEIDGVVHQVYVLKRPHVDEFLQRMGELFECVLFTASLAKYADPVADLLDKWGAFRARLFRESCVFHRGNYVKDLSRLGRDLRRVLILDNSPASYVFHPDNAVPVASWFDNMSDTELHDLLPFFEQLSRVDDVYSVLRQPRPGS
#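 Times: enzyme reaction 45 min at room temperature, colour 5 min, stabilisation 30 min. Material: SCP-1 catalytic fragment, aa 76-261. Medium: Acidic Tris acetate buffer with magnesium and detergent. Signal: colorimetric free-phosphate detection, absorbance 630 nm. Read-out basis: % inhibition of SCP-1 phosphate liberation. Reagent: Phosphorylated 17-residue peptide substrate.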
# DNMT1 inh: inhibitors of human DNMT1 | P26358 | DNMT1 molecular beacon, Hinp1I cleavage, fluorescence | inhibition (reported as % activation of signal), % at 10 µM | 360,000 tested, 0.83% active | AID 588458; in the data active = inhibition above about 50%
# LMPTP inh: blocks human LMPTP phosphatase; 360,000 tested, 0.22% active; recombinant LMPTP-A, OMFP fluorogenic substrate, fluorescence intensity; inhibition, % at 20 µM;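 active = compounds that cut the enzyme signal by at least half of the control window in the single-dose screen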;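 note: plate controls were DMSO wells with enzyme plus substrate for no effect and substrate without enzyme for full effect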
# Target sequence (P24666 whole entry, looked up): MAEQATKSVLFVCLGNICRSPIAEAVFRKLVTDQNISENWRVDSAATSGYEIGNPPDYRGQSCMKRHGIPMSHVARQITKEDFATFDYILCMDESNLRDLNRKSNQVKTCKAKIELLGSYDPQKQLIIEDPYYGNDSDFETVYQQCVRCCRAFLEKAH
#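 Assay system: LMPTP-A phosphatase enzyme | Input: 0.625 nM enzyme | Also added: Fluorogenic phosphatase substrate OMFP at 400 µM final | Compound dosing: One test concentration per compound, 20 µM, with 3% DMSO overall | Schedule: 50 min enzyme reaction at room temperature, protected from light | Signal: Fluorescence intensity | Benchmarks: no-enzyme and uninhibited controls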
# The depositor's hits bear a star; / = no result given. A selection: hits, their analogues and other compounds. The true share with any hit is near 2.3%.
SMILES,SUMO1-SIM PPI,NadD block,STEP block,Scp1 inh,DNMT1 inh,LMPTP inh
O=C(CSc1nc(-c2ccc(F)cc2)nc2c1Cc1ccccc1O2)Nc1ccc(C(=O)O)cc1,106.4*,5.4,96.1*,102.1*,94.7*,84.7*
CCc1ccc(S(=O)(=O)/N=C2\C=C(Nc3cccc(C(=O)O)c3)C(=O)c3ccccc32)cc1,36.0,19.2,4.5,11.6,63.6*,6.8
CC(C)c1ccc(NC(=O)NCc2cccnc2)cc1,1.5,-0.5,-0.4,-4.2,-8.4,3.2
CCC1CCCCN1S(=O)(=O)c1ccc(C(=O)Nc2nnc(-c3cccs3)o2)cc1 (centres undefined),14.1,41.7*,0.1,3.2,-0.9,1.1
CCOc1ccccc1N1CC(C(=O)Nc2cccc(S(=O)(=O)N3CCCCC3)c2)CC1=O (centres undefined),-4.0,-11.0,-3.0,10.2,-0.7,-0.2
O=C(c1cccc(Cl)c1)N1CCCC(C(=O)N2CCN(c3ccccc3)CC2)C1 (centres undefined),3.1,-5.2,1.1,-7.1,0.5,0.1
CN1/C(=C/C=C/c2n(C)c3cc([N+](=O)[O-])c([N+](=O)[O-])cc3[n+]2C)C(C)(C)c2ccccc21,-15.6,0.3,23.5,/,5.5,58.1*
Cc1cc(C(=O)Nc2cc(S(C)(=O)=O)ccc2Cl)c(C)o1,-0.3,0.3,-2.6,-12.4,1.8,-1.3
COCCN=c1scc(-c2ccco2)n1/N=C/c1ccc(O)c(O)c1O,19.4,38.5*,7.7,88.5*,69.8*,73.5*
COc1ccc(/C=N/Nc2nc(-c3cccc(S(=O)(=O)N4CCCC4)c3)cs2)cc1OC,6.7,11.6,-0.5,-4.2,-18.2,0.3
CC1CCCC(C)N1C(=O)Cn1cc(/C=C2/C(=O)Nc3ccccc32)c2ccccc21 (centres undefined),-15.4,34.0*,6.5,2.0,-7.0,3.9
C/C(CC(=O)Nc1cccc(Cl)c1Cl)=N\NC(=O)c1ccccc1C,-0.9,-0.1,-0.7,-4.7,-4.4,0.8
CCn1c(SCC(=O)N2CCc3ccccc32)nnc1-c1c[nH]c2ccccc12,-3.8,10.3,-3.2,3.6,4.4,1.8
CCOc1ccc(NC(=O)CCC(=O)Nc2nnc(CC)s2)cc1,-6.6,5.7,-2.2,-2.2,-2.0,-1.3
COc1ccc(-c2cc(C(=O)N(C)CC(=O)Nc3cccc(F)c3)c3ccccc3n2)cc1OC,-0.3,4.2,4.5,/,-0.2,1.2
Nc1ccc2c(c1)[nH]c(=O)c1cc(N)ccc12,-1.5,4.5,-0.7,/,-11.0,4.9
O=C(Nc1nc2ccsc2c(=O)s1)c1ccco1,39.2*,-8.9,7.7,53.9*,44.1,-0.1
CC1CC(C)(C)CC2(C1)NC(=O)N(CC(=O)NC1CCCc3ccccc31)C2=O (centres undefined),-4.3,-1.6,2.2,-4.9,6.8,-1.0
CCC(=O)N1CCCC(C)(C(=O)Nc2ccc3oc(CC)nc3c2)C1 (centres undefined),-0.2,0.2,-1.5,/,-1.8,1.0
O=c1c2cc(Br)ccc2nc(-c2ccc(Cl)cc2)n1O,0.8,-4.1,95.5*,65.5*,0.0,50.9*
COCCCNC(=O)Cn1c(=O)n(CCCCCC(=O)NCc2ccc3c(c2)OCO3)c(=O)c2sccc21,-2.9,-6.7,-1.1,-7.9,1.6,0.5
COc1ccc(-c2ccc(-c3cc(=O)oc4cc(OC)c(OC)c(OC)c34)cc2)cc1F,-9.8,-4.9,0.7,-6.6,-2.8,4.1
O=C(O)CP(=O)(c1ccccc1)c1ccccc1,46.5*,-2.0,-4.2,-11.2,0.6,-0.4
CSCCC(NC(=O)c1cccc(C)c1)C(=O)Nc1sccc1C(N)=O (centres undefined),11.6,0.8,2.9,-9.0,-6.2,4.3
O=C1C=CC(=O)c2c(O)c(CO)c(CO)c(O)c21,118.1*,77.4*,94.3*,84.7*,114.0*,93.0*
SMILES,SUMO1-SIM PPI,NadD block,STEP block,Scp1 inh,DNMT1 inh,LMPTP inh
CC(=O)Nc1ccc(S(=O)(=O)N2CCN(c3cc(C)nc4ccccc34)CC2)cc1,-5.7,5.4,1.4,2.6,2.5,38.6
O=C(OCCC12CC3CC(CC(C3)C1)C2)c1ccc(NCc2cc(O)ccc2O)cc1,-0.1,16.5,14.3,70.2*,6.1,12.6
COc1ccc(NC(=S)Nc2ccc3nsnc3c2)cc1,58.0*,-0.8,6.3,14.3,64.3*,10.2
O=C(CSc1ccc(Cl)cc1)c1ccco1,2.8,3.3,11.0,72.9*,97.9*,20.4
O=C1CN(C(=O)NCC(=O)N[C@H](C(=O)O)c2ccccc2)c2ccccc2N1,3.6,-2.7,-0.9,3.4,2.8,-1.8
Cc1ccc(C2=NOC(=O)/C2=C\C=C\c2ccccc2)cc1,41.0*,25.9*,-2.3,-9.7,27.8,1.9
Nc1nc(=S)c2ncn(C3OC(CO)C(O)C3O)c2[nH]1 (centres undefined),19.1,1.1,42.6*,76.7*,79.6*,26.1
CC(C)OCCCNc1nc(-c2ccccc2)nc2ccccc12,4.9,-8.9,3.2,-1.2,6.5,55.7*
COc1ccc(NS(=O)(=O)c2ccc(O)c(C(=O)OCC(=O)N3CCCCC3)c2)cc1,10.5,-5.2,-1.5,-3.6,4.2,-0.3
COc1ccc(OC)c(N/C(=N/c2nc(C)cc(C)n2)NC(C)=O)c1,0.6,-8.8,3.6,2.7,-0.5,0.0
CCCCN(C(=O)C(C)Oc1cccc(Cl)c1)c1c(N)n(CCC)c(=O)[nH]c1=O (centres undefined),2.0,-4.8,4.3,-0.4,-0.3,-0.4
Cc1ccc(CNC(=O)c2cccc3c2C(=O)c2ccc(N4CCCCC4)cc2S3(=O)=O)cc1,-15.6,27.6,2.9,4.4,15.8,4.4
NS(=O)(=O)c1ccc(CCN2C(=O)/C(=C\c3ccc(Cl)cc3)SC2=S)cc1,-1.6,32.6*,-1.7,3.3,4.3,-2.4
O=S(=O)(N=C1C=CC(=NS(=O)(=O)c2ccccc2)c2ccccc21)c1ccccc1,-8.2,33.4*,-2.0,/,22.3,1.9
CCOC(=O)N1CCN(c2cc(NCCC(=O)O)c3c4c(onc24)-c2ccccc2C3=O)CC1,43.6*,14.9,-17.1,75.8*,67.2*,9.5
O=C(O)CN1C(=O)/C(=C\c2cc(Br)ccc2OCc2ccc([N+](=O)[O-])cc2)SC1=S,25.3,24.0,24.3,49.7,55.7*,25.6
CC(=O)CC1c2cc(F)ccc2C=C(c2ccsc2)N1c1ccc(C#CC2(O)CCCCC2)cc1 (centres undefined),0.8,22.3,/,/,/,3.5
CCc1nnc(NC(=O)c2ccc(-c3ccc(C(C)=O)cc3)o2)s1,-23.2,1.4,1.3,2.3,6.0,0.2
COc1cc(NC(=O)CSc2ncnc3sc4c(c23)CCCC4)c(C(=O)O)cc1OC,9.1,9.0,96.3*,-3.8,0.9,-1.6
CC(=O)Nc1ccc(NC(=O)c2cc(-c3cc(C)c(C)cc3O)n[nH]2)cc1,39.7*,-7.0,-0.5,-5.9,-3.5,0.7
O=S(=O)(O)c1cccc2c(N=Nc3ccc(O)c4ncccc34)cccc12,27.8,-3.3,50.9*,94.9*,49.8,51.3*

# Source: PubChem
